Each structure is given as a SMILES string. pEC50, pKi: −log10 of the molar value. Calls of active or inactive are those of the source. Where only a bound is given, the exact number is not on record here.

For data set [1], the target named is T1, Bromodomain-containing protein 4 (Homo sapiens, UniProt O60885). As to the kind of experiment: Inhibition of BRD4 (unknown origin) expressed in human H1299 cells co-expressing HPV16-LCR/E2 after 24 hrs by Bright Glo-luciferase reporter gene assay. It is filed as cell-based. An outline of the steps:
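Target-engagement reporter in an H1299-derived line carrying a stably integrated E2 expression cassette and an HPV-LCR-driven luciferase reporter. The read-out is BRD4-dependent E2-mediated transcriptional repression. EC50 is the mean of two measurements.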
A general note: In a reporter assay the amount or activity of a reporter protein is the signal.

For data set [2], the target named is T1, Bromodomain-containing protein 4. As to the kind of experiment: Binding affinity to His-tagged BRD4 BD1-BD2 (K57 to K550 residues) (unknown origin) after 1 hr by Alexa-647-conjugated probe based TR-FRET assay. (Time-resolved FRET reads energy transfer from a long-lived donor to a nearby acceptor.)
The subject of the next data set is Liver. As to the kind of experiment: Unbound intrinsic clearance in mouse liver microsomes. It is filed as ADME, microsome. On the technique in general: Liver microsomes are vesicles of endoplasmic reticulum, rich in cytochrome P450 enzymes.
The next data set has as its system MX1. The data set is described as follows: Antiproliferative activity against human MX1 cells incubated over 72 hrs by Cell Titre Glo luminescence assay. It is filed as functional, cell-based. The conditions noted are these: MX1, 72 h. An outline of the steps:
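Triple-negative breast cancer line MX-1 grown 3 days with compound. Proliferation read with the CellTiter-Glo kit. EC50 is the mean of two measurements.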

Data set [3] can be described thus: Permeability of the compound. The format is physicochemical. The note with it: not told; read-out: permeability.
The target of data set [4] is T1, Bromodomain-containing protein 4. The data set is described as follows: Binding affinity to Ile,Leu,Val,Met-[13C-methyl]-labelled BRD4 BD2 (352 to 457 residues) (unknown origin) expressed in Escherichia coli BL21 (DE3) by NMR method.
The subject of another data set is Mus musculus. The data set is described as follows: Unbound AUC in mouse at 10 mg/kg, po. The note with it: in vivo. It is filed as ADME, organism-based.
Data set [5] can be described thus: Half life in mouse at 3 mg/kg, iv. The format is ADME, organism-based. The conditions noted are these: in vivo.
A short description of data set [6]: Oral bioavailability in mouse at 10 mg/kg. It is filed as ADME, organism-based. The conditions noted are these: in vivo.

By pEC50 is commonly meant −log10 of the EC50, conventionally taken in molar units. A word on the pKi: it is −log10 of the Ki, conventionally taken in molar units. Turning to `Cc1[nH]c(-c2cc(NS(C)(=O)=O)ccc2Oc2ccc(F)cc2F)c2c1C(=O)NCC2`, the pEC50 in data set [1] was 6.38. In addition, the pKi in data set [2] is 7.08.
Turning to `Cc1[nH]c(-c2cc(NS(C)(=O)=O)ccc2Oc2ccccc2)c2c1C(=O)NCC2`, the pEC50 in data set [1] was 6.92. In addition, the pKi in [2] was 7.39.
In the data set on Liver, `Cc1[nH]c(-c2cc(S(C)(=O)=O)ccc2Oc2ccc(F)cc2F)c2c1C(=O)CCC2` displayed a CL free of 84 L/h/kg. Further, the pEC50 was 5.85 in [1] and 6.24 in the data set on MX1. Further, the pKi in [2] was 6.34.
The compound `Cc1[nH]c(-c2cc(S(C)(=O)=O)ccc2Oc2ccc(F)cc2F)c2cn[nH]c(=O)c12` displayed a CL free with Liver of 37 L/h/kg. The Papp in data set [3] was 120 nm/s. Also, the negative-log EC50 (pEC50) in data set [1] was 6.12; in the data set on MX1 it was 6.41. In data set [2], the pKi was 7.11.
As to `CCS(=O)(=O)Nc1ccc(Oc2ccc(F)cc2F)c(-c2cn(C)c3c(=O)[nH]ccc23)c1`, the pKi in [2] was 7.96.
`CCS(=O)(=O)Nc1ccc(Oc2ccccc2)c(-c2[nH]c(C)c3c(=O)[nH]ncc23)c1` showed a CL free in the data set on Liver of 48 L/h/kg. The Papp in data set [3] was 95 nm/s. For the same compound, the figures for the pEC50 (in data set [1]; in the data set with MX1) were 7.12 and 7.28, respectively. The pKi in data set [2] was 8.00.
Turning to `Cc1[nH]c(-c2cc(NS(C)(=O)=O)ccc2Oc2ccc(F)cc2F)cc1C(N)=O`, in [1], the pEC50 was 5.64. In addition, the pKi in data set [2] was 6.43.
In turn, `Cc1[nH]c(-c2c(N)cccc2Oc2ccccc2)cc1C(N)=O` had a pEC50 in data set [1] of 5.68. The negative logarithm of the Ki (pKi) in [2] was 5.80.
Compound `Cc1[nH]c(-c2ccccc2)cc1C(N)=O` gave a negative-log Ki (pKi) in data set [2] of 4.92.
`Cc1[nH]c(-c2cc(N)ccc2Oc2ccccc2)cc1C(N)=O` gave a pEC50 in [1] of 6.06. The pKi in data set [2] is 6.38.
Regarding `Cc1[nH]c(-c2ccccc2N)cc1C(N)=O`, the pEC50 (in data set [1]; in the data set on MX1) was under 5.00 each time. In data set [2], the pKi is 4.66.
In the case of `Cc1[nH]c(-c2cc(N)ccc2Oc2ccccc2)c2c1C(=O)CCC2`, the pEC50 in data set [1] is 6.52; with MX1, 6.64. Also, in [2], the pKi was 6.68.
In data set [2], `COC(=O)C[C@@H]1N=C(c2ccc(Cl)cc2)c2c(sc(C)c2C)-n2c(C)nnc21` had a pKi of 7.77.
As for `Cc1[nH]c(-c2cc(NS(C)(=O)=O)ccc2Oc2ccccc2)c2nc[nH]c(=O)c12`, the pEC50 in data set [1] was 6.39. The compound also gave a pKi in [2] of 6.82.
`Cn1cc(-c2cc(CS(C)(=O)=O)ccc2Oc2ccc(F)cc2F)c2cc[nH]c(=O)c21`: in the data set on Liver, the CL free came out at 24 L/h/kg. Besides, in data set [3], the Papp was 400 nm/s. This compound showed a pEC50 in data set [1] of 7.40. Besides, the negative logarithm of the Ki (pKi) in data set [2] is 7.96.
In turn, `Cc1[nH]c(-c2cc(NS(C)(=O)=O)ccc2Oc2ccccc2)cc1C(N)=O` showed a pEC50 in [1] of 5.85. The compound also showed a pKi in data set [2] of 6.55.
The like results for `Cc1[nH]c(-c2ccccc2N)c2c1C(=O)CCC2` were, in that order, 5.15 and 5.02.
In data set [1], `COC(=O)c1ccc(Oc2ccccc2)c(-c2[nH]c(C)c3c2CCCC3=O)c1` gave a pEC50 of 5.70. For the same compound, the negative logarithm of the Ki (pKi) in [2] is 7.04.
For the compound `CCNC(=O)c1ccc(Oc2ccccc2)c(-c2[nH]c(C)c3c2CCCC3=O)c1`, the pEC50 (in data set [1]; in the data set on MX1) was 5.85 each time. In addition, the pKi in data set [2] is 6.60.
As for `Cn1cc(-c2cc(S(C)(=O)=O)ccc2Oc2ccccc2)c2cc[nH]c(=O)c21`, the pEC50 in [1] was 7.04. For the same compound, the negative logarithm of the Ki (pKi) in [2] was 7.77.
In the data set with Liver, `Cc1[nH]c(-c2cc(NS(C)(=O)=O)ccc2Oc2ccc(F)cc2F)c2cn[nH]c(=O)c12` displayed a CL free of over 15 L/h/kg. Also, the Papp in [3] was 61 nm/s. Besides, the pEC50 is 6.55 in data set [1] and 7.04 with MX1. Moreover, the pKi in data set [2] was 7.80.
For the compound `Cc1[nH]c(-c2ccccc2Nc2ccccc2)cc1C(N)=O`, the pEC50 in data set [1] is 5.55. This compound also showed a pKi in data set [2] of 6.35.
Take `Cc1[nH]c(-c2ccccc2Oc2ccccc2)c2nc[nH]c(=O)c12`: the CL free in the data set with Liver was over 370 L/h/kg. Besides, the Papp in data set [3] was determined as 1000 nm/s. Also, the figures for the pEC50 (in [1]; in the data set on MX1) were 5.80 and 5.92, respectively. In data set [2], this compound gave a pKi of 5.96.
The compound `Cc1[nH]c(-c2ccccc2Oc2ccccc2)cc1C(N)=O` showed a pEC50 in data set [1] of 6.35. In data set [2], this compound had a negative logarithm of the Ki (pKi) of 6.57.
For the compound `CC(=O)c1cc(-c2ccccc2N)[nH]c1C`, in [2], the negative-log Ki (pKi) was 4.68. For the same compound, the result in [4] was Active.
The compound `Cc1[nH]c(-c2ccccc2Oc2ccc(Cl)cc2)cc1C(N)=O` gave a pEC50 in data set [1] of 6.55. The compound further showed a pKi in [2] of 6.39.
`Cc1[nH]c(-c2cc(NS(C)(=O)=O)ccc2Oc2ccccc2)c2cn[nH]c(=O)c12` showed a pEC50 in [1] of 6.74. This compound gave a pKi in data set [2] of 7.52.
What is called half-life is the time needed for the level to fall by half in the phase considered. Low readings indicate fast loss, high ones slow loss. The term bioavailability denotes the share of a dose that reaches the circulation, judged against a reference dose that is usually intravenous. A higher bioavailability goes with much systemic uptake. `CCS(=O)(=O)Nc1ccc(Oc2ccc(F)cc2)c(-c2cn(C)c3c(=O)[nH]ccc23)c1` yielded a fAUC with Mus musculus of 60 nM·h. For the same compound, the half-life in data set [5] is 5.6 h. In data set [1], this compound showed a negative-log EC50 (pEC50) of 7.33. The pKi in data set [2] is 8.26. The compound further gave a bioavailability in data set [6] of 33%.
`Cc1[nH]c(-c2cc(S(C)(=O)=O)ccc2Oc2ccc(F)cc2F)cc1C(N)=O`: the CL free in the data set with Liver amounted to 6 L/h/kg. The pEC50 is 5.35 in [1] and 5.49 in the data set on MX1. In [2], this compound had a pKi of 5.66.
`Cc1[nH]c(-c2ccccc2Oc2ccccc2)c2cn[nH]c(=O)c12` gave a pEC50 in [1] of 6.66. For the same compound, in [2], the pKi is 7.43.
Taken in the same sequence, the figures for `Cn1cc(-c2cc(NS(C)(=O)=O)ccc2Oc2ccc(F)cc2F)c2cc[nH]c(=O)c21` were 7.34 and 7.77.
Taken in the same sequence, the figures for `Cc1[nH]c(-c2ccccc2Oc2ccccc2)c2c1C(=O)NCC2` were 6.55 and 6.47.
For `Cc1[nH]c(-c2ccccc2Oc2ccccc2)c2cc[nH]c(=O)c12`, the pEC50 in data set [1] was 6.15. For the same compound, the pKi in [2] is 6.35.
In turn, `Cc1[nH]c(-c2cc(NS(C)(=O)=O)ccc2Oc2ccc(F)cc2F)c2c1C(=O)CCC2` had a pEC50 in data set [1] of 7.12. In data set [2], this compound showed a pKi of 7.01.
`CCOC(=O)c1[nH]c(C)c2c1CCCC2=O` showed a negative-log Ki (pKi) in [2] of 4.60. Moreover, in data set [4], the result was Active.
In the case of `Cn1cc(-c2ccccc2Oc2ccccc2)c2cc[nH]c(=O)c21`, the CL free in the data set with Liver was 6400 L/h/kg. For the same compound, in [3], the Papp amounted to 130 nm/s. The values for the pEC50 (in [1]; with MX1) were 5.96 and 6.24, respectively. Moreover, in data set [2], the pKi was 6.92.
`Cc1[nH]c(-c2ccccc2Oc2ccccc2)c2c1C(=O)CCC2` had a pEC50 in [1] of 6.55. The compound further gave a pKi in [2] of 6.36.

The values above are taken from ChEMBL document CHEMBL4038268, “Methylpyrrole inhibitors of BET bromodomains” (Bioorg Med Chem Lett, 2017).
